In ChEMBL document CHEMBL1141343, “Scalarane sesterterpenes from a marine sponge of the genus Spongia and their FXR antagonistic activity” (J Nat Prod, 2007) one finds IC50 and Activity data, which are given here for six molecules.

Test [1] is described as follows: Cytotoxicity against monkey CV1 cells after 24 hrs by MTT assay. It is filed as cell-based. The following applies: Chlorocebus aethiops, CV-1, 24 h. A digest of the protocol: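 CV-1 monkey kidney cells plated in DMEM with 10% FBS at 37 °C, 5% CO2, grown 24 h, then exposed to compounds at a range of concentrations for 24 h. MTT at 1 mg/mL added for 1 h at 37 °C. Formazan dissolved in DMSO and absorbance read at 450 nm. Each experiment repeated more than three times.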
In general terms: Tetrazolium dyes change colour on reduction, which living cells bring about.

Another test addresses T1, Bile acid receptor (Homo sapiens, UniProt Q96RI1).
T1 sequence (Q96RI1 whole entry): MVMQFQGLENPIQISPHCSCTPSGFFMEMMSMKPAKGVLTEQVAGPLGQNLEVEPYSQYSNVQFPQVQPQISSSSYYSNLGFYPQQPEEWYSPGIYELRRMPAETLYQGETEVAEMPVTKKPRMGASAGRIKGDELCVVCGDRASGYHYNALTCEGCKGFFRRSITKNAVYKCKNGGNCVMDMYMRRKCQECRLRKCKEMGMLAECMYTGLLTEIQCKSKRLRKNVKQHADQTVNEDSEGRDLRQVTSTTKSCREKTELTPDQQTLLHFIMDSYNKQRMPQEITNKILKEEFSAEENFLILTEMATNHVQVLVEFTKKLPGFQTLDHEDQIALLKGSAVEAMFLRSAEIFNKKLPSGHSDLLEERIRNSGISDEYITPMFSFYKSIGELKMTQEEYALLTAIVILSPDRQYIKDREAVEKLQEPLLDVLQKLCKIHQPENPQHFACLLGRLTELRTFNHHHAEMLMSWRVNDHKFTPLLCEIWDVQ
The test is described as follows: Antagonist activity at human FXR expressed in monkey CV1 cells after 24 hrs by ecdysone receptor response element-driven luciferase reporter assay. It is filed as functional, cell-based, CV-1. Put shortly: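 Full-length human FXR, EcRE-driven luciferase reporter and β-galactosidase plasmid cotransfected into CV-1 cells, seeded 24 h beforehand in DMEM with 10% lipid-depleted FBS at 37 °C, 5% CO2. After a further 24 h, cells were exposed to compound or DMSO vehicle with 50 µM CDCA. Harvest was at 24 h, with luciferase normalized to β-galactosidase. Triplicate wells, three repeats.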
In general terms: In a reporter assay the amount or activity of a reporter protein is the signal.

The target of test [2] is T2, Bile acid receptor (Homo sapiens) (UniProt Q96RI1).
T2 sequence (whole entry): T1 sequence (Q96RI1 whole entry)
The test is described as follows: Inhibition of CDCA-mediated interaction between FXR ligand binding domain and SRC1 at 25 uM by SPR spectroscopy. A digest of the protocol: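 Human FXR LBD (4 µM) preincubated 1 h with compound plus 50 µM CDCA, then injected for 120 s over an immobilized SRC-1 coactivator peptide surface, followed by a 120 s buffer wash. Biacore SPR, 25 °C.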
(Surface plasmon resonance follows binding to a sensor surface in real time, without labels.)

Active and inactive are the calls of the source. The rule behind the calls is not given here. A value given as a limit tells only on which side of the number the result lay.

The term IC50 denotes the concentration that inhibits the measured activity by half. For `CC1(C)CCC[C@]2(C)[C@H]3C[C@@H](O)[C@]4(C)[C@@H]5C(=CC[C@H]4[C@]3(C)CC[C@@H]12)C(=O)O[C@H]5O`, the IC50 in test [1] was determined as 77.2 µM; against Bile acid receptor it was 75 µM. The result in test [2] was Active.
On the same counts, the results for `CC1(C)CCC[C@]2(C)[C@H]3C[C@@H](O)[C@]4(C)[C@H]5COC(=O)C5=CC[C@H]4[C@]3(C)CC[C@@H]12` are 41.4 µM, 31.6 µM and “Active”.
Take `CC(=O)O[C@@H]1C[C@@H]2[C@@]3(C)CCCC(C)(C)[C@@H]3CC[C@@]2(C)[C@@H]2CC=C3C(=O)O[C@@H](O)[C@@H]3[C@@]12C`: the IC50 worked out at 75.1 µM in test [1] and 60.4 µM at Bile acid receptor. For the same molecule, the result in test [2] was Active.
On to `C[C@]1(CO)CCC[C@]2(C)[C@H]3C[C@@H](O)[C@]4(C)[C@H]5COC(=O)C5=CC[C@H]4[C@]3(C)CC[C@@H]12`, for which the IC50 (in test [1]; against Bile acid receptor) was more than 100 µM each time.
Regarding `CO[C@@H]1OC(=O)C2=CC[C@H]3[C@]4(C)CC[C@H]5C(C)(C)CCC[C@]5(C)[C@H]4C[C@@H](O)[C@]3(C)[C@H]21`, the IC50 in test [1] was 48 µM; against Bile acid receptor it was 24 µM. In addition, the result in test [2] was Active.
In the case of `C[C@@]1(CO)CCC[C@]2(C)[C@H]3C[C@@H](O)[C@]4(C)[C@H]5COC(=O)C5=CC[C@H]4[C@]3(C)CC[C@@H]12`, the IC50 amounted to 49.4 µM in test [1] and 2.4 µM on Bile acid receptor.
